The list is not random: actives were taken first. Their share in the collection is about 1.8%.
AI-2 QS modul: modulates the Vibrio harveyi AI-2 quorum sensing system; Vibrio harveyi JMH597 AI-2 luminescence/OD600 ratio, 9 h; active compounds read low; strain lacks LuxN and CqsS sensors; 0 = neutral-control median; activity change, % at 7.5 µM; 300,000 tested, 0.4% active; in the data active = activity change below about -75%, passing the limit was not always enough;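 also: luminescence divided by OD600 gain over 9 h not by final OD600 alone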
NTR1 ag: agonists of human neurotensin receptor NTR1 | P30989 | NTR1-U2OS beta-arrestin-GFP spot imaging, agonist mode | activation, % at 20 µM | 330,000 tested, 0.17% active;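 active = activation at or above 40% of the spot to cytoplasm intensity ratio, with at least 20 cells analyzed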;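 also: 0% = DMSO without peptide and 100% = 100 nM NTR1 peptide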
MC4R antagonist: human MC4R antagonism in cAMP assay; 360,000 tested, 0.48% active; P32245; inhibition, % at 6.5 µM; MC4R-expressing cells, MTII-stimulated cAMP, LANCE TR-FRET; AID 540295;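 active = inhibition above its plate's cutoff, the mean of tested wells on that plate plus 3 SD, cut at about 29% in these data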;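 also: 0% = Melanotan II alone and 100% = Melanotan II plus saturating MCL0020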
Target sequence (P32245 whole entry, looked up): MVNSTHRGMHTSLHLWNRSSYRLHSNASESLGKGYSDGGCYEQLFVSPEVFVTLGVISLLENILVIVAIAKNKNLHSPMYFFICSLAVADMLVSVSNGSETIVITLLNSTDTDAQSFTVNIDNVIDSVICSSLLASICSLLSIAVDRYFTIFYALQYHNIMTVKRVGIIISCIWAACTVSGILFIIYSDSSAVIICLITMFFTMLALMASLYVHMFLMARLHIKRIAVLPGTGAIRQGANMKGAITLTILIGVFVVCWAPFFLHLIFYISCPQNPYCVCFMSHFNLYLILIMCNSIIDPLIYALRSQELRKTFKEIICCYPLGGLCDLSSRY
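Material – human MC4R-expressing U2OS cells · Repeats – no replicates · Detection – TR-FRET with Eu-cAMP and labeled anti-cAMP, 671 nm · Times – compound 30 min, challenge 1 h, detection 1 h · Compound – single nominal compound dose of 6.5 µM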
MC4R barr agon: human MC4R agonism via beta-arrestin | P32245 | U2OS MC4R beta-arrestin complementation, luminescence; percent of melanotan II response, DMSO zero | activation, % at 8.9 µM | 360,000 tested, 0.98% active | AID 540308;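 active = activation above a per-plate cutoff, the mean activation of sample wells on that plate plus 3 SD, cut at about 8% in these data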
Numbers without * were called inactive; nt = no result shown.

SMILES	AI-2 QS modul	NTR1 ag	MC4R antagonist	MC4R barr agon
O=C(N/N=C/c1ccccc1)c1ccc(-c2ccccc2)cc1	23.1	1.0	-2.1	2.7
CC(NC(=O)c1ccccc1Cl)C(=O)OCc1cn2cc(Cl)ccc2n1 (stereo not given)	nt	0.0	12.7	-2.2
Oc1c(I)cc(Cl)c2cccnc12	-107.8*	-0.9	1.6	-1.8
OC(c1ccccc1)c1ncc(-c2ccccc2F)[nH]1 (stereo not given)	nt	nt	14.2	-1.8
CC(C)(C)c1ccc(NC(=O)Nc2ccc(F)cc2)cc1	-84.8*	0.1	15.9	4.6
COc1ccc(C2C(CC(=O)O)=C(O)C(=O)N2c2ccccc2)cc1 (stereo not given)	2.7	-0.8	1.6	-2.7
C=CCC1(CC=C)CCCN1C(=O)C1CCC(=O)N(CCc2ccc(OC)cc2)C1 (stereo not given)	7.6	0.6	10.5	-0.8
O=C(N/N=C/c1cc([N+](=O)[O-])ccc1O)c1ccncc1	-90.6*	-0.8	2.5	-0.2
O=[N+]([O-])c1nn(-c2ccccc2)[n+]([O-])c1N1CCN(c2ccccc2F)CC1	6.1	2.3	-4.6	9.3*
O=C1C(=O)c2c(C(=O)c3ccccc3)coc2-c2ccccc21	-47.5	8.8	-16.4	8.7*
CCCCN(C(=O)C1CCCC1)C1CCS(=O)(=O)C1 (stereo not given)	7.8	0.0	-5.8	2.2
COc1ccc(NS(=O)(=O)c2cccc(C(=O)NNC(=O)CNC(=O)c3ccccc3F)c2)cc1	20.1	-0.1	6.0	-2.1
CN1CCc2nc3sc(C(=O)C45CC6CC(CC(C6)C4)C5)c(N)c3cc2C1	nt	2.0	-0.3	11.8*
CC(C)c1ccc(NC(=O)c2ccc(Br)o2)cc1	6.9	0.6	7.9	2.9
CCN(CC)CCNC(=O)c1cc2c(-c3ccc(Cl)cc3)nn(C)c2s1	5.9	3.8	7.1	-0.3
CC(C)Cn1c(N)c(C(=O)CSc2ncccn2)c(=O)n(C)c1=O	31.3	0.7	-9.4	-2.6
CCOc1cccc2sc(N(CCCN(C)C)C(=O)c3ccc(S(=O)(=O)N(CC)Cc4ccccc4)cc3)nc12	-4.6	52.2*	6.0	3.0
Cc1cccc(C(=O)O[C@@H]2[C@H](Cc3ccccc3)NS(=O)(=O)[C@H]3C[C@@H]4C=C[C@]23O4)c1	nt	1.5	8.1	-0.3
CCc1ccc(C(O)c2ncc(-c3ccc(C(F)(F)F)cc3)[nH]2)cc1 (stereo not given)	nt	nt	15.4	9.2*
O=C(c1ccccc1)c1cc2cc(Cl)ccc2[nH]1	-44.4	1.6	2.1	8.3*
COc1cc(NC(=S)NC(=O)c2ccccc2F)ccc1NC(=O)c1ccco1	-0.6	-1.2	2.2	9.1*
CCN(CC)CCNC(=O)CCc1c(C)nc2c(c(C)nn2-c2ccc(C)cc2)c1C	23.9	-2.1	6.6	1.1
Cc1cccc(NC(=O)/C=C/c2ccc([N+](=O)[O-])s2)c1	14.0	nt	-3.1	-1.6
S=c1nc[nH]c2nc[nH]c12	-154.5*	-1.8	8.2	-2.1
CC(C)OC(=O)N(C)C[C@H]1OCc2cn(nn2)CCCC(=O)N([C@H](C)CO)C[C@@H]1C	nt	nt	-7.6	1.3
SMILES	AI-2 QS modul	NTR1 ag	MC4R antagonist	MC4R barr agon
OC(c1ccc(-c2ccccc2)cc1)c1ncc(-c2ccc(C(F)(F)F)cc2)[nH]1 (stereo not given)	nt	nt	10.8	9.5*
N#Cc1ccc(-c2ccc(OCC(=O)NCCc3ccccc3)cc2)cc1	10.3	5.6	1.7	9.1*
COc1ccccc1N(CC(=O)N/N=C/c1ccc(OCC(=O)NCc2ccco2)cc1)S(=O)(=O)c1ccc(C)cc1	11.2	1.1	7.9	-0.7
CC(C)(C)c1ccc(OCc2ccc(C(=O)N/N=C/c3ccc([N+](=O)[O-])cc3)o2)cc1	17.2	0.2	11.0	9.1*
CCSc1nnc(NC(=O)Cn2cnc3ccccc3c2=O)s1	-80.6*	1.2	12.0	0.4
O=S(=O)(NC1CCCCC1N1CCC(O)CC1)c1ccccc1 (stereo not given)	34.0	-0.9	8.2	-0.6
CS(=O)(=O)c1ccc(C(=O)Nc2ccc(N3CCCCC3)cc2)c(Cl)c1	15.2	0.0	-4.0	-0.6
COc1ccccc1C(=O)NC(=S)Nc1ccc(Cc2ccncc2)cc1	-3.2	3.6	14.6	12.9*
CCC1(C)Cc2ccccc2-c2nc[nH]c(=O)c21 (stereo not given)	-8.0	0.9	0.5	1.0
CCc1ccc(NC(=O)Cn2nc(C(=O)O)c3ccccc3c2=O)cc1	2.9	1.8	24.5	6.4

Screening results (PubChem)
